ChEMBL document CHEMBL1128382, “N4-unsubstituted N1-arylpiperazines as high-affinity 5-HT1A receptor ligands” (J Med Chem, 1995)

target: T1, 5-hydroxytryptamine receptor 1A (Rattus norvegicus, UniProt P19327); assay: Displacement of [3H]2-(di-N-propylamino)-8-hydroxytetralin from central 5-hydroxytryptamine 1A receptor recognition sites in rat frontal cortex homogenates.; assay type: tissue-based
T1 sequence (P19327 whole entry): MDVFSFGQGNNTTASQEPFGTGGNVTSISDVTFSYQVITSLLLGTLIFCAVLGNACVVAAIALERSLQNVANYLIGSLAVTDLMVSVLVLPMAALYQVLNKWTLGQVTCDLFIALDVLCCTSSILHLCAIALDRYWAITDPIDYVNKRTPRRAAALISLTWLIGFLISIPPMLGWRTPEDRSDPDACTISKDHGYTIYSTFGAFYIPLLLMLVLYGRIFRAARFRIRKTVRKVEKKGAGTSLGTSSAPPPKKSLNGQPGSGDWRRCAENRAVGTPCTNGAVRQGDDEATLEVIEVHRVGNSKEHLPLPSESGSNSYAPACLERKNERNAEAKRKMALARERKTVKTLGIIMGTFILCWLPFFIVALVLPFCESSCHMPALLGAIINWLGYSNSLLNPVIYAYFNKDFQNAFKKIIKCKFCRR
In short: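 Competition binding against tritiated 8-OH-DPAT in rat frontal cortex homogenate. Ki values come from n separate determinations, each testing four to six ligand concentrations in triplicate.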

SMILES	Ki [nM]
c1ccc2c(N3CCNCC3)cccc2c1	18
Cc1cc(N2CCNCC2)c2occc2c1	120
CC1=COc2c(cccc2N2CCNCC2)O1	5.2
Brc1cc(N2CCNCC2)c2occc2c1	35
Cc1coc2c(N3CCNCC3)cccc12	73
c1cc2c(c(N3CCNCC3)c1)CCCC2	84
N#Cc1ccc2ccoc2c1N1CCNCC1	220
Fc1ccc(N2CCNCC2)c2occc12	18
Fc1cc(N2CCNCC2)c2occc2c1	105
C1=COc2c(cccc2N2CCNCC2)O1	12
COc1cc(N2CCNCC2)c2occc2c1	28
Brc1ccc(N2CCNCC2)c2occc12	300
COc1cccc(N2CCNCC2)c1OC	1000
Brc1coc2c(N3CCNCC3)cccc12	130
Cc1ccc(N2CCNCC2)c2occc12	220
COc1ccc(N2CCNCC2)cc1	20000
COc1cccc(N2CCNCC2)c1	320
COc1ccc2c(c1N1CCNCC1)OCCO2	> 10000
Clc1ccc2c(c1N1CCNCC1)OCCO2	200
c1cc(N2CCNCC2)c2[nH]ccc2c1	200
c1cc(N2CCNCC2)c2sccc2c1	9.9
Cc1cc2cccc(N3CCNCC3)c2o1	13
Fc1ccc2ccoc2c1N1CCNCC1	5.8
COc1ccc(N2CCNCC2)c2occc12	430
O=[N+]([O-])c1ccc2ccoc2c1N1CCNCC1	140
c1ccc(N2CCNCC2)cc1 [PHENYLPIPERAZINE]	500
